Reference: ChEMBL document CHEMBL1649438, “Activities of ceftobiprole and other cephalosporins against extracellular and intracellular (THP-1 macrophages and keratinocytes) forms of methicillin-susceptible and methicillin-resistant Staphylococcus aureus” (Antimicrob Agents Chemother, 2009)
Converted amounts (≈) assume the structure as drawn.

Key:
Staphylococcus aureus [1] = assay: Bacteriostatic activity against hospital-acquired vancomycin-intermediate Staphylococcus aureus NRS18 infected in human THP-1 cells assessed as change in bacterial count after 24 hrs at pH 7.4; format: functional
In short: (§1)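 Human THP-1 macrophage-like cells were infected with S. aureus to a postphagocytosis inoculum of 1.5 × 10^6 to 3.0 × 10^6 CFU/mg cell protein. Cells were then exposed 24 h to increasing extracellular antibiotic concentrations. Response was the log10 CFU change per mg protein from the postphagocytosis inoculum, n = 3. A Hill function was fitted on log-transformed axes. E0 and Emax were extrapolated to infinitely low and high concentrations. Cs was read by graphical interpolation. Concentrations were expressed as multiples of the broth MIC at pH 5.5 or pH 7.4.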

Staphylococcus aureus [2] = assay: Bacteriostatic activity against methicillin-resistant Staphylococcus aureus ATCC 33591 infected in human keratinocytes assessed as change in bacterial count after 24 hrs; format: functional
In short: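 Primary human skin keratinocytes were grown in defined keratinocyte serum-free medium, infected, then incubated 24 h with increasing extracellular drug concentrations. Response was the change in log10 CFU/mg cell protein versus the post-phagocytosis inoculum, fitted to a Hill equation with slope factor 1. Static concentration (mg/liter, total drug) was taken by graphical interpolation where CFU equalled the original inoculum.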

Staphylococcus aureus [3] = assay: Antimicrobial activity against Panton-valentine leucocidin-positive community-acquired methicillin-resistant Staphylococcus aureus N4042228 infected in human THP-1 cells assessed as change in bacterial count after 24 hrs; format: functional, organism-based; details: N4042228, THP-1, 24 h
In short: (§2)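 THP-1 human macrophages infected with S. aureus (postphagocytosis inoculum 1.5 × 10^6 to 3.0 × 10^6 CFU/mg cell protein), then incubated 24 h with increasing extracellular antibiotic concentrations. Change in log10 CFU/mg cell protein from the postphagocytosis inoculum, n = 3. Hill function fitted on log-transformed data. Low-concentration value (E0) and high-concentration value (Emax) are extrapolated. Where a pH is given, concentrations are expressed as multiples of the broth MIC at that pH.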

Staphylococcus aureus [4] = assay: Antimicrobial activity against methicillin-susceptible Staphylococcus aureus […] infected in human THP-1 cells assessed as bacterial count per mg of cell protein at high extracellular compound concentration after 24 hrs; format: functional; in short: as §1
Staphylococcus aureus [5] = assay: Antimicrobial activity against methicillin-susceptible Staphylococcus aureus ATCC 11632 infected in human THP-1 cells assessed as bacterial count per mg of cell protein at high extracellular compound concentration after 24 hrs at pH 5.5; format: functional; in short: as §1
Staphylococcus aureus [6] = assay: Antimicrobial activity against methicillin-susceptible Staphylococcus aureus […] infected in human THP-1 cells assessed as bacterial count per mg of cell protein at high extracellular compound concentration after 24 hrs at pH 7.4; format: functional; in short: as §1
Staphylococcus aureus [7] = assay: Antimicrobial activity against hospital-acquired vancomycin-intermediate Staphylococcus aureus NRS18 infected in human THP-1 cells assessed as change in bacterial count after 24 hrs at pH 5.5; format: functional, organism-based; details: NRS18, THP-1, 24 h
In short: (§3)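 THP-1 macrophages infected as described previously, with a postphagocytosis inoculum of 1.5 × 10⁶ to 3.0 × 10⁶ CFU/mg cell protein. Cells were exposed 24 h to increasing extracellular antibiotic concentrations. Response is the change in log10 CFU/mg protein from the inoculum (n = 3), fitted to a Hill function. E0 and Emax were extrapolated to infinitely low and high concentrations. EC50 and static concentration (graphical interpolation) are expressed as multiples of the broth MIC at pH 5.5 or 7.4.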

Staphylococcus aureus [8] = assay: Antimicrobial activity against Panton-valentine leucocidin-positive community-acquired methicillin-resistant Staphylococcus aureus STA 44 infected in human THP-1 cells assessed as change in bacterial count after 24 hrs; format: functional, organism-based; details: STA 44, THP-1, 24 h; in short: as §2
Staphylococcus aureus [9] = assay: Antimicrobial activity against Panton-valentine leucocidin-positive community-acquired methicillin-resistant Staphylococcus aureus NRS192 infected in human THP-1 cells assessed as bacterial count per mg of cell protein at high extracellular compound concentration after 24 hrs at pH 5.5; format: functional; in short: as §2
MecA = molecular target: T1, MecA (Staphylococcus aureus, UniProt Q7DHH4); assay: Binding affinity to Staphylococcus aureus ATCC […] PBP2a by Western blotting at pH 7.4 in presence of 100 uM Bocillin FL
T1 sequence (Q7DHH4 whole entry): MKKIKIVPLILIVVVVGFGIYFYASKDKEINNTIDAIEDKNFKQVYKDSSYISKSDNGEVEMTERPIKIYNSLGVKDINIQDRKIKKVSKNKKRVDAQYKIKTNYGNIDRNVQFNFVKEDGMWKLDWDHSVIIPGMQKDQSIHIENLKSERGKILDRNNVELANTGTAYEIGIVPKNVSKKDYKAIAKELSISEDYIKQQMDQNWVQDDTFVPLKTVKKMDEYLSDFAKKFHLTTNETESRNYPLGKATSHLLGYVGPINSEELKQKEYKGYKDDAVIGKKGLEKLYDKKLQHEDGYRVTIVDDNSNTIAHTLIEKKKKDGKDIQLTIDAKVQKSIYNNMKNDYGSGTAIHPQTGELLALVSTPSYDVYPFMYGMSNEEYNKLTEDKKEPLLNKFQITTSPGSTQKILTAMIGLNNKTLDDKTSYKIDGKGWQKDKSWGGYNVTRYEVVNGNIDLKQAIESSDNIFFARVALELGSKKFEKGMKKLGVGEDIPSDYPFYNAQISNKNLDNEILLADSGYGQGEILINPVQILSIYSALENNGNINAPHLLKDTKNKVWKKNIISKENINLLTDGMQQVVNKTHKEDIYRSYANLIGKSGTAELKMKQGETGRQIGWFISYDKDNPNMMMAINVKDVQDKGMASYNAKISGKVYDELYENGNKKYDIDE
In short: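 Soluble truncated PBP 2a (ΔM1-Y23) was expressed in E. coli Rosetta 2(DE3) and purified. It was preincubated 25 min at 37°C with increasing cephalosporin concentrations, then 100 μM Bocillin FL was added for 25 min at 37°C at pH 5.5 or 7.4. Samples were run on SDS-PAGE and blotted with anti-bodipy antibody plus HRP secondary. Bands were detected by chemiluminescence and quantified by densitometry.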

Staphylococcus aureus [10] = assay: Antimicrobial activity against Panton-valentine leucocidin-positive community-acquired methicillin-resistant Staphylococcus aureus isolate MEH2225605 infected in human THP-1 cells assessed as bacterial count per mg of cell protein at low extracellular compound concentration after 24 hrs; format: functional; in short: as §2
Staphylococcus aureus [11] = assay: Antimicrobial activity against hospital-acquired vancomycin-intermediate Staphylococcus aureus NRS18 infected in human THP-1 cells assessed as bacterial count per mg of cell protein at low extracellular compound concentration after 24 hrs at pH 7.4; format: functional; in short: as §1
Staphylococcus aureus [12] = assay: Antimicrobial activity against hospital-acquired methicillin-resistant Staphylococcus aureus […] infected in human THP-1 cells assessed as change in bacterial count after 24 hrs at pH 5.5; format: functional, organism-based; details: THP-1, 24 h; in short: as §3
Staphylococcus aureus [13] = assay: Bacteriostatic activity against hospital-acquired vancomycin-intermediate Staphylococcus aureus NRS126 infected in human THP-1 cells assessed as change in bacterial count after 24 hrs at pH 5.5; format: functional
Staphylococcus aureus [14] = assay: Antimicrobial activity against hospital-acquired vancomycin-intermediate Staphylococcus aureus NRS126 infected in human THP-1 cells assessed as bacterial count per mg of cell protein at low extracellular compound concentration after 24 hrs at pH 7.4; format: functional; in short: as §3

Nc1nc(/C(=N/O)C(=O)N[C@@H]2C(=O)N3C(C(=O)O)=C(/C=C4\CCN([C@@H]5CCNC5)C4=O)CS[C@H]23)ns1 [CEFTOBIPROLE]
Activity (Staphylococcus aureus [1]): 0.74 mg/L | Activity (Staphylococcus aureus [2]): 1.95 mg/L | EC50 (Staphylococcus aureus [3]): 0.07 µg/mL (≈ 0.131 µM) | log10cfu (Staphylococcus aureus [4]): -1.15 | log10cfu (Staphylococcus aureus [5]): 1.04 | log10cfu (Staphylococcus aureus [6]): -1.04 | EC50 (Staphylococcus aureus [7]): 0.77 ×MIC | EC50 (Staphylococcus aureus [8]): 0.94 µg/mL (≈ 1.76 µM) | log10cfu (Staphylococcus aureus [9]): -1.02 | IC50 (MecA): 8 µM | log10cfu (Staphylococcus aureus [10]): 2.47 | log10cfu (Staphylococcus aureus [11]): 2.6 | EC50 (Staphylococcus aureus [12]): 0.77 ×MIC | Activity (Staphylococcus aureus [13]): 1.97 multiples of MIC | log10cfu (Staphylococcus aureus [14]): 2.6
